Laboratory results as given in ChEMBL document CHEMBL5614410, “Design, Synthesis, and Evaluation of p53Y220C Acetylation Targeting Chimeras (AceTACs)” (J Med Chem, 2024).
The source made the active and inactive calls. No cut-off for these calls is given here.

Assays:
NCI-H1299 [1] = assay: Antiproliferative activity against p53-null human NCI-H1299 cells assessed as reduction in cell viability at 0.47 to 15 uM incubated for 3 days by WST-8 assay; format: functional, cell-based; conditions: dose 0.47-15 µM, time 3.0 day
Method in brief: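 p53-null NCI-H1299 cells were exposed to compound across the concentration series for 72 h before the viability read-out. Data are mean ± SD from three independent experiments.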

BXPC-3 = assay: Antiproliferative activity against human BXPC-3 cells harboring p53Y220C mutant assessed as inhibition of cell growth incubated for 72 hrs by WST-8 assay; format: functional
Method in brief: (§1)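 BxPC3 or NUGC-3 cells were treated with DMSO or compound over a concentration range for 72 h before the viability read-out. Values are mean ± SD of technical triplicates from three biological experiments.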

NUGC-3 = assay: Antiproliferative activity against human NUGC-3 cells harboring p53Y220C mutant assessed as inhibition of cell growth incubated for 72 hrs by WST-8 assay; format: functional; method in brief: as §1
[2] = test system: Cellular tumor antigen p53 (Homo sapiens), P04637 [Y220C]; assay: Induction of p53Y220C mutant acetylation in human BXPC-3 cells expressing p300/CBP assessed as increase in p53 acetylation at lysine 382 residue at 1 to 10 uM incubated for 24 hrs by western blot analysis; format: cell-based; conditions: dose 1-10 µM
Method in brief: (§2)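 BxPC3 or NUGC-3 cells, which endogenously carry p53Y220C, were dosed at 1, 3 or 10 μM (or DMSO) for 24 h. Lysates were immunoblotted for p53 and p53 K382ac, with vinculin loading control. Blots are representative of two independent experiments.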

[3] = test system: Cellular tumor antigen p53 (Homo sapiens), P04637 [Y220C]; assay: Induction of p53Y220C mutant acetylation in human NUGC-3 cells expressing p300/CBP assessed as increase in p53 acetylation at lysine 382 residue at 1 to 10 uM incubated for 24 hrs by western blot analysis; format: cell-based; conditions: dose 1-10 µM; method in brief: as §2
[4] = test system: CREB-binding protein/Histone acetyltransferase p300/Cellular tumor antigen p53 (Homo sapiens), P04637+Q09472+Q92793 [Y220C]; assay: AceTAC activity at FLAG-tagged p53Y220C mutant (unknown origin) expressed in human NCI-H1299 cells expressing p300/CBP assessed as increase in p53 acetylation at lysine 382 residue at 10 uM incubated for 24 hrs by western blot analysis relative to control; format: cell-based
Method in brief: (§3)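 NCI-H1299 (p53Y220C) cells were treated at 0.1–10 μM (0.1, 0.3, 1, 3 or 10 μM) for 24 h. Lysates were Western blotted for p53 and p53K382ac, with vinculin as loading control. p53K382ac was normalised to total p53Y220C and quantified from two or three independent experiments.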

NCI-H1299 [5] = assay: Antiproliferative activity against human NCI-H1299 cells expressing p53Y220C mutant assessed as reduction in cell viability incubated for 3 days by WST-8 assay; format: functional; conditions: NCI-H1299, 72 h, time 3 day
Method in brief: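 NCI-H1299 p53Y220C cells were exposed to compound over a concentration range for 72 h, in some runs after 72 h of control or p300 siRNA, before the viability read-out. Values are mean ± SD of three independent experiments.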

[6] = test system: CREB-binding protein/Histone acetyltransferase p300/Cellular tumor antigen p53 (Homo sapiens), P04637+Q09472+Q92793 [Y220C]; assay: AceTAC activity at FLAG-tagged p53Y220C mutant (unknown origin ) expressed in human NCI-H1299 cells expressing p300/CBP assessed as increase in p53 acetylation at lysine 382 residue at 1 uM incubated for 24 hrs by western blot analysis; format: cell-based
Method in brief: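 NCI-H1299 cells stably expressing p53Y220C, treated 24 h at 1 or 10 μM. Lysates were Western blotted for total p53 and p53 K382ac, with vinculin as loading control. Blots are representative of at least two independent experiments.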

[7] = test system: CREB-binding protein/Histone acetyltransferase p300/Cellular tumor antigen p53 (Homo sapiens), P04637+Q09472+Q92793 [Y220C]; assay: Induction of interaction between FLAG-tagged p53Y220C mutant (unknown origin) and p300/CBP expressed in human NCI-H1299 cells assessed as ternary complex formation at 10 uM incubated for 24 hrs by co-immunoprecipitation analysis; format: cell-based
Method in brief: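 NCI-H1299 p53-null and p53Y220C cells were treated with DMSO or compound at 10 μM for 24 h. p53-FLAG pull-down was followed by Western blotting for associated p300. Representative of two independent experiments.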

NCI-H1299 [8] = assay: Antiproliferative activity against human NCI-H1299 cells expressing p53Y220C mutant and transfected with p300 siRNA assessed as reduction in cell viability at 0.47 to 15 uM incubated for 3 days by WST-8 assay; format: functional, cell-based; conditions: dose 0.47-15 µM, time 3.0 day
Method in brief: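 NCI-H1299 p53Y220C cells were first transfected with p300 siRNA for 72 h, then exposed to compound across the concentration series for 72 h. Viability is mean ± SD from three independent experiments.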

[9] = test system: Cellular tumor antigen p53 (Homo sapiens), P04637 [Y220C]; assay: Stabilization of FLAG-tagged p53Y220C mutant (unknown origin) expressed in human NCI-H1299 cells assessed as upregulation of p21 mRNA expression at 3 uM incubated for 24 hrs by RT-qPCR analysis; format: cell-based
Method in brief: (§4)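 NCI-H1299 p53Y220C cells were treated with 3 μM or DMSO for 24 h, followed by RT-qPCR of p53 target genes. Each transcript was normalized to GAPDH, then expressed relative to the DMSO control. Values are mean ± SD from three independent experiments.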

[10] = test system: Cellular tumor antigen p53 (Homo sapiens), P04637 [Y220C]; assay: Stabilization of FLAG-tagged p53Y220C mutant (unknown origin) expressed in human NCI-H1299 cells assessed as downregulation of E2F1 mRNA expression at 3 uM incubated for 24 hrs by RT-qPCR analysis; format: cell-based; method in brief: as §4
[11] = test system: Cellular tumor antigen p53 (Homo sapiens), P04637 [Y220C]; assay: Stabilization of FLAG-tagged p53Y220C mutant (unknown origin) expressed in human NCI-H1299 cells assessed as upregulation of GADD45A mRNA expression at 3 uM incubated for 24 hrs by RT-qPCR analysis; format: cell-based; method in brief: as §4
PNT2 = assay: Cytotoxicity against human PNT2 cells assessed as inhibition of cell growth incubated for 72 hrs by WST-8 assay; format: toxicity, cell-based; conditions: pnt2, 72 h
Method in brief: (§5)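 U2OS (WT p53) or normal prostate PNT2 cells were treated for 72 h at the indicated concentrations. Viability is mean ± SD of technical triplicates from two biological experiments.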

U2OS = assay: Cytotoxicity against human U2OS cells harboring wild type p53 assessed as inhibition of cell growth incubated for 72 hrs by WST-8 assay; format: toxicity, cell-based; method in brief: as §5
[12] = Cytotoxicity against human U2OS cells harboring wild type p53 assessed as inhibition of cell growth at 10 uM incubated for 72 hrs by WST-8 assay; format: toxicity, cell-based; method in brief: as §5
[13] = Cytotoxicity against human PNT2 cells assessed as inhibition of cell growth at 10 uM incubated for 72 hrs by WST-8 assay; format: toxicity, cell-based; method in brief: as §5
[14] = test system: Cellular tumor antigen p53 (Homo sapiens), P04637 [Y220C]; assay: Induction of FLAG-tagged p53Y220C mutant acetylation (unknown origin) expressed in human NCI-H1299 cells assessed as increase in p53 acetylation at lysine 382 residue at 10 uM incubated for 24 hrs by western blot analysis relative to control; format: cell-based; method in brief: as §3
[15] = test system: Cellular tumor antigen p53 (Homo sapiens), P04637 [Y220C]; assay: Stabilization of p53Y220C mutant (unknown origin) assessed as increase in melting temperature at 250 uM by […]

## COc1ccc(CCc2nc3cc(-c4c(C)noc4C)ccc3n2CCN2CCOCC2)cc1F
NCI-H1299 [1]
  Activity: inactive
BXPC-3
  Activity: inactive
NUGC-3
  Activity: inactive
[2]
  Activity: inactive
[3]
  Activity: inactive

## CCn1c2ccc(CNCCC(=O)NCCOc3ccc(CCc4nc5cc(-c6c(C)noc6C)ccc5n4CCN4CCOCC4)cc3F)cc2c2ccc(-c3cc(C)cs3)cc21
[4]
  Activity: 70%
NCI-H1299 [5]
  GI50: 13 µM

## CCn1c2ccc(CNCCCC(=O)NCCOc3ccc(CCc4nc5cc(-c6c(C)noc6C)ccc5n4CCN4CCOCC4)cc3F)cc2c2ccc(-c3cc(C)cs3)cc21
[4]
  Activity: 195%
NCI-H1299 [5]
  GI50: 4 µM
[6]
  Activity: Active

## CCn1c2ccc(CNC)cc2c2ccc(-c3cc(C)cs3)cc21
NCI-H1299 [5]
  GI50: 16 µM
[7]
  Activity: inactive
NCI-H1299 [1]
  Activity: inactive
NCI-H1299 [8]
  Activity: Active
[9]
  Activity: Active
[10]
  Activity: inactive
[11]
  Activity: Active
BXPC-3
  GI50: 14 µM
NUGC-3
  GI50: 10.1 µM
PNT2
  GI50: > 10 µM
[2]
  Activity: inactive
[3]
  Activity: inactive
U2OS
  GI50: > 10 µM
[12]
  inhibition at 72 h, 10 µM: 30%
[13]
  inhibition at 72 h, 10 µM: ~30%
[14]
  Activity: 26%
[15]
  ΔTm: 3.7 °C

## CCn1c2ccc(CNCCCCCCC(=O)NCCOc3ccc(CCc4nc5cc(-c6c(C)noc6C)ccc5n4CCN4CCOCC4)cc3F)cc2c2ccc(-c3cc(C)cs3)cc21
[4]
  Activity: 219%
NCI-H1299 [5]
  GI50: 4 µM
[6]
  Activity: Active

## CCn1c2ccc(CNCC(=O)NCCOc3ccc(CCc4nc5cc(-c6c(C)noc6C)ccc5n4CCN4CCOCC4)cc3F)cc2c2ccc(-c3cc(C)cs3)cc21
[4]
  Activity: 60%
NCI-H1299 [5]
  GI50: 18 µM

## CCn1c2ccc(CNCCCCC(=O)NCCOc3ccc(CCc4nc5cc(-c6c(C)noc6C)ccc5n4CCN4CCOCC4)cc3F)cc2c2ccc(-c3cc(C)cs3)cc21
[4]
  Activity: 202%
NCI-H1299 [5]
  GI50: 4 µM
[6]
  Activity: Active

## CCn1c2ccc(CNCCOCCOCCOCCOCCOCCC(=O)NCCOc3ccc(CCc4nc5cc(-c6c(C)noc6C)ccc5n4CCN4CCOCC4)cc3F)cc2c2ccc(-c3cc(C)cs3)cc21
[4]
  Activity: 184%
NCI-H1299 [5]
  GI50: 5 µM
[6]
  Activity: Active

## CCn1c2ccc(CNCCOCCOCCC(=O)NCCOc3ccc(CCc4nc5cc(-c6c(C)noc6C)ccc5n4CCN4CCOCC4)cc3F)cc2c2ccc(-c3cc(C)cs3)cc21
[4]
  Activity: 205%
NCI-H1299 [5]
  GI50: 4 µM
[6]
  Activity: Active
